Experimental data as given in publication PMC5743405 (International Journal of Oncology, 2017).
“Also recorded” adds a separate entry of the source.

Assays:
[1] = test system: CALCR; assay: PathHunter β-arrestin; type: cell-based; conditions: 6 μM
Method in brief: (§1)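 β-Arrestin recruitment assay: the enzyme acceptor is fused to β-arrestin and the ED fragment to the GPCR. Recruitment restores β-galactosidase, read by chemiluminescence. % activity = 100% × (test − vehicle)/(max control ligand − vehicle). % inhibition = 100% × (1 − (test − vehicle)/(EC80 control − vehicle)). An agonist hit needs >30% activity and RLU > baseline + 3×SD. An antagonist hit needs >35% inhibition and RLU < EC80 RLU − 3×SD.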

[2] = test system: HRH2; assay: PathHunter β-arrestin; type: cell-based; conditions: 6 μM
Method in brief: (§2)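 Vendor-run (DiscoveRx) PathHunter enzyme fragment complementation. β-Arrestin carries the EA fragment and the receptor carries ED; recruitment restores β-gal activity, read by chemiluminescence (RLU). Agonist % activity = vehicle-subtracted RLU relative to max control ligand (gpcrMAX) or to vehicle (orphanMAX). Antagonist % inhibition = 100% × (1 − vehicle-subtracted sample RLU / vehicle-subtracted EC80 agonist control RLU).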

[3] = test system: F2RL1; assay: PathHunter β-arrestin; type: cell-based; conditions: antagonist mode, 6 μM
Method in brief: (§3)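 Engineered cells express the receptor fused to one β-galactosidase fragment (ED) and β-arrestin fused to the complementing fragment (EA). Receptor activation recruits β-arrestin, which restores enzyme activity, and this is read by chemiluminescence (RLU). Agonist % activity is 100% × (test − vehicle)/(maximal control ligand − vehicle). Antagonist mode is challenged with an EC80 control agonist, and % inhibition is 100% × (1 − (test − vehicle)/(EC80 − vehicle)). Hits require >30% activity or >35% inhibition, plus a 3×SD RLU margin.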

[4] = test system: CCR4; assay: PathHunter β-arrestin; type: cell-based; conditions: antagonist mode, 6 μM
Method in brief: as §3

[5] = test system: CCR7; assay: PathHunter β-arrestin; type: cell-based; conditions: 6 μM
Method in brief: as §3

[6] = test system: C5AR1; assay: PathHunter β-arrestin; type: cell-based; conditions: antagonist mode, 6 μM
Method in brief: as §1

[7] = test system: CCR9; assay: PathHunter β-arrestin; type: cell-based; conditions: 6 μM
Method in brief: as §3

[8] = test system: TACR2; assay: PathHunter β-arrestin; type: cell-based; conditions: agonist mode, 6 μM
[9] = test system: TLR4; assay: western blot, JJ012 cells; type: cell-based, human; conditions: vs untreated control, overnight incubation
[10] = test system: BDKRB2; assay: PathHunter β-arrestin; type: cell-based; conditions: antagonist mode, 6 μM
Method in brief: as §1

[11] = test system: TACR3; assay: PathHunter β-arrestin; type: cell-based; conditions: antagonist mode, 6 μM
[12] = test system: HRH4; assay: PathHunter β-arrestin; type: cell-based; conditions: antagonist mode, 6 μM
Method in brief: as §2

[13] = test system: AGTR1; assay: PathHunter β-arrestin; type: cell-based; conditions: agonist mode, 6 μM
Method in brief: as §1

[14] = test system: CCKBR; assay: PathHunter β-arrestin; type: cell-based; conditions: antagonist mode, 6 μM
Method in brief: as §1

[15] = test system: OXER1; assay: PathHunter β-arrestin; type: cell-based; conditions: agonist mode, 6 μM
[16] = test system: orphan receptors; assay: orphanMAX β-arrestin panel, agonist mode; type: cell-based; conditions: summary of Table III
[17] = test system: RXFP3; assay: PathHunter β-arrestin; type: cell-based; conditions: 6 μM
Method in brief: (§4)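 β-Arrestin recruitment to GPCR read by β-galactosidase fragment complementation and chemiluminescence. Agonist: % = 100 × (test − vehicle)/(max control ligand − vehicle), hit at >30% and RLU > baseline + 3 SD. Antagonist, against EC80 agonist: % inhibition = 100 × (1 − (test − vehicle)/(EC80 − vehicle)), hit at >35% and RLU < EC80 − 3 SD.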

[18] = test system: CCR1; assay: PathHunter β-arrestin; type: cell-based; conditions: antagonist mode, 6 μM
Method in brief: as §1

[19] = test system: MUC5B; assay: TriCEPS ligand-receptor capture; type: binding, human; conditions: 10 μg/ml PRP-1
[20] = test system: P2RY6; assay: PathHunter β-arrestin; type: cell-based; conditions: antagonist mode, 6 μM
Method in brief: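 GPCR-ED fusion and β-arrestin-EA fusion; arrestin recruitment restores β-galactosidase, read by chemiluminescence. Antagonist mode uses EC80 agonist challenge. % inhibition = 100 × (1 − (test − vehicle RLU)/(EC80 control − vehicle RLU)). Hit requires >35% inhibition and mean RLU below EC80 RLU − 3 × EC80 SD.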

[21] = test system: GLP2R; assay: PathHunter β-arrestin; type: cell-based; conditions: agonist mode, 6 μM
Method in brief: as §2

[22] = test system: EDG7; assay: PathHunter β-arrestin; type: cell-based; conditions: antagonist mode, 6 μM
Method in brief: as §3

[23] = test system: CNR2; assay: PathHunter β-arrestin; type: cell-based; conditions: 6 μM
Method in brief: as §3

[24] = test system: CRTH2; assay: PathHunter β-arrestin; type: cell-based; conditions: antagonist mode, 6 μM
Method in brief: as §3

[25] = test system: VIPR2; assay: PathHunter β-arrestin; type: cell-based; conditions: 6 μM
Method in brief: as §4

[26] = test system: DRD3; assay: PathHunter β-arrestin; type: cell-based; conditions: 6 μM
Method in brief: as §3

[27] = test system: TLR5; assay: western blot, JJ012 cells; type: cell-based, human; conditions: vs untreated control, overnight incubation
[28] = test system: TLR1; assay: western blot, JJ012 cells; type: cell-based, human; conditions: vs untreated control, overnight incubation
Method in brief: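 JJ012 cells seeded at 1×10^6 cells/ml in 6-well clusters and incubated overnight at 37°C, 5% CO2 with or without test compound. Lysed with protease inhibitor (1:100) and centrifuged at 15,000 × g, 4°C. Protein loaded at 20 μg/lane with reducing agent, run on polyacrylamide gel, transferred to PVDF, probed with rabbit anti-TLR primaries and HRP-linked secondaries.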

[29] = test system: GLP1R; assay: PathHunter β-arrestin; type: cell-based; conditions: antagonist mode, 6 μM
Method in brief: as §2

[30] = test system: MUC5B; assay: MUC5B ELISA, JJ012 cell lysates; type: cell-based; conditions: PRP-1 at 1 μg/ml; human JJ012 cell lysates
Method in brief: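 Cells trypsinized at confluency and seeded in 6-well clusters at 1×10^6 cells/ml. Test compound added to experimental wells only, controls untreated. Overnight at 37°C, 5% CO2. Cells washed in ice-cold PBS with protease inhibitor, lysed in buffer with protease inhibitor (1:100), scraped and spun at 15,000 × g, 4°C. Protein measured in supernatant. MUC5B quantified with a commercial human MUC5B ELISA kit.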

## Proline rich polypeptide 1 [PRP-1]
[1]; agonist mode
  % Activity: 1%
[1]; antagonist mode
  % Inhibition: 1%
[2]; agonist mode
  % Activity: 1%
[2]; antagonist mode
  % Inhibition: 1%
[3]
  % Inhibition: 3%
[4]
  % Inhibition: 2%
[5]; agonist mode
  % Activity: 1%
[5]; antagonist mode
  % Inhibition: −2%
[6]
  % Inhibition: 3%
[7]; agonist mode
  % Activity: 1%
[7]; antagonist mode
  % Inhibition: −6%
[8]
  % Activity: 1%
[9]
  protein expression: PRP-1 did not have any effect
[10]
  % Inhibition: 5%
[11]
  % Inhibition: −1%
[12]
  % Inhibition: −9%
[13]
  % Activity: 2%
[14]
  % Inhibition: −3%
[15]
  % Activity: −2%
[16]
  orphan receptor agonism: neither that this peptide was agonist for orphan receptors
[17]; agonist mode
  % Activity: 6%
[17]; antagonist mode
  % Inhibition: −3%
[18]
  % Inhibition: −3%
[19]
  binding partner detection: detected MUC5B as binding partner with 10 μg/ml PRP-1 treatment
[20]
  % Inhibition: 3%
[21]
  % Activity: 1%
[22]
  % Inhibition: −3%
[23]; agonist mode
  % Activity: −2%
[23]; antagonist mode
  % Inhibition: 5%
[24]
  % Inhibition: −8%
[25]; agonist mode
  % Activity: 1%
[25]; antagonist mode
  % Inhibition: −3%
[26]; agonist mode
  % Activity: 2%
[26]; antagonist mode
  % Inhibition: −15%
[27]
  protein expression: PRP-1 did not have any effect
[28]
  protein expression: strong upregulation; also recorded: upregulated protein expression of TLR1 and TLR2 in dose-dependent manner
[29]
  % Inhibition: −9%
[30]
  MUC5B presence in cell lysates: 440 ng/mL
